Screens from PubChem BioAssay.
D1 mod: allosteric modulators of human D1 dopamine receptor | P21728 | HEK293 D1, CRE-luciferase, dopamine EC30 potentiation; actives deviate in either direction | B-score at 10 µM | 5.9% of 58,000 active | AID 641;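 active = luminescence count or its row- and column-corrected plate score outside the 99.7% band of the plate's sample wells, on either side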
SF1 activator: activators of human nuclear receptor SF-1. Q13285. CHO-K1 Gal4-SF-1 LBD luciferase reporter; % increase over DMSO SF-1-specific signal. activation, % at 10 µM. 1.9% of 65,000 active. AID 522;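 active = activation above the mean activation of all tested compounds plus 3 SD, cut at about 50% in these data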
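System: CHO-K1 cells with Gal4–hSF-1 LBD chimera plus Gal4-driven luciferase; quantity: 4,000 CHO-K1 cells per well; compound: one dose, 10 µM compound, 1% DMSO; times: 20 h compound treatment, 37 °C; measured by: SteadyLite luciferase luminescence; read-out: percent activation versus DMSO; benchmarks: DMSO and mock-transfected background; replicates: one test per compound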
RORA act: activators of human nuclear receptor RORA. P35398. AID 560. 1.5% of 65,000 active. activation, % at 10 µM. CHO-K1 Gal4-RORA LBD luciferase reporter, luminescence; percent increase over mock-subtracted basal signal;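 active = activation above the mean of all tested compounds plus 3 SD, cut at about 49% in these data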;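 also: 0% = DMSO-treated RORA cells and 100% = added signal equal to DMSO minus mock-transfected cells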
Target sequence (P35398 whole entry, looked up, the tested form may be a part): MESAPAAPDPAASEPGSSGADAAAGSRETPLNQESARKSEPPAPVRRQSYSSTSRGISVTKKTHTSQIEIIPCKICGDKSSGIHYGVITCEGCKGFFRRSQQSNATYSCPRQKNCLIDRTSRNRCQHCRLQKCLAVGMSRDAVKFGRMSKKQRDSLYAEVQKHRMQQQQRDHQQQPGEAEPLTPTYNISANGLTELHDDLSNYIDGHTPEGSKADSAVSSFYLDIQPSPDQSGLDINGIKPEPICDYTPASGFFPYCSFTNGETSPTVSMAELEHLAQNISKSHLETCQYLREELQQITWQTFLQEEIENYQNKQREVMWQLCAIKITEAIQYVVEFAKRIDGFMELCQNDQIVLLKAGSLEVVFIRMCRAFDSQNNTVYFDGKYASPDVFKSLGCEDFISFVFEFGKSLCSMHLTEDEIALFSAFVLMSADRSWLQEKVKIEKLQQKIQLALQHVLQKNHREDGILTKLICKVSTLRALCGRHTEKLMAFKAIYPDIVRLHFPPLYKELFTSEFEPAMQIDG
M1 antagonist: antagonists of rat M1 muscarinic receptor; 3.4% of 64,000 active; P08482; CHO-M1 cells, Fluo-4 calcium, ACh EC80 antagonist mode; hits give low values; B-score at 10 µM;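 active = calcium fluorescence response, raw or row-and-column corrected B-score, differing from the plate sample mean either way at a set confidence level, mostly lower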
Htt clearance: mutant huntingtin protein clearance; HeLa Exon1htt(103Q)mCFP, aggregate imaging; zero = plate's median compound well; inhibition, % at 1.5 µM; 0.42% of 47,000 active; AID 853;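 active = inhibition of aggregate fluorescence above about 70%, also judged a hit by eye on the cell image, limit read from the data, passing the limit was not always enough; inconclusive = no rule stated for this call; inactive = not judged a hit on image review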;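 also: cells exposed to compound for three days before fixation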
M1 ag: activates the M1 muscarinic receptor; CHO-M1 cells, Fluo-4 calcium fluorescence, agonist mode; hits give high values; 3% of 64,000 active; B-score at 10 µM;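 active = fluorescence rise, raw or as B-score row- and column-corrected plate score, outside the 99.7% band of its plate's samples, either direction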
M1 agonist conf: confirmation of rat M1 muscarinic receptor agonists; shares compounds with M1 ag; CHO-M1 cells, Fluo-4 calcium fluorescence, agonist mode; actives lie on both sides; fluorescence change (max-min) at 10 µM; 19% of 1,700 active; AID 1488;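 active = fluorescence change differs from the solvent-only DMSO control mean at a set confidence level in both duplicate runs; inconclusive = differs from solvent-only control mean in just one of two runs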;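 also: an EC20 dose of acetylcholine follows compound addition during the same imaging run; raw fluorescence intensity difference in instrument units with no normalization to controls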
M4 ag counter: rat M4 muscarinic agonism, M1 counter-screen; shares compounds with M1 ag; CHO M4/Gqi5 cells, Fluo-4 calcium fluorescence, agonist mode; actives lie on both sides; fluorescence change (max-min) at 10 µM; 9% of 1,700 active; AID 1741;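 active = fluorescence change differing from the plate's solvent-only control wells at 99.7% confidence in both duplicates, whether higher or lower; inconclusive = differs from solvent controls in only one of two duplicates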
Numbers without * were called inactive. An excerpt weighted towards active compounds, which were near 11% of everything screened.

Screening O=C(CN1CCC(O)(c2ccccc2F)CC1)NCCc1c[nH]c2ccccc12 returned D1 mod 0.63, SF1 activator -8, RORA act 6, M1 antagonist -1.3 and M1 ag -0.021.
Screening c1ccc(-n2cnnc2SCc2cn3ccsc3n2)cc1 returned D1 mod 0.13, SF1 activator -6, RORA act -20, M1 antagonist 0.38, Htt clearance -41 and M1 ag -0.57.
`CCC(=O)N1CCN(c2ccc(NC(=O)c3cc4ccccc4o3)cc2Cl)CC1` gave D1 mod -3.9*, SF1 activator -9, RORA act -25, M1 antagonist -1.9*, M1 ag 4.5*, M1 agonist conf -19 and M4 ag counter -35.
Screening Cc1cc(NCCN2CCOCC2)n2ncc(-c3ccc(Cl)cc3)c2n1 returned SF1 activator -5, RORA act -5, M1 antagonist 0.095 and M1 ag -1.2.
Screening O=C(NC(Cc1ccccc1)c1nc2ccccc2[nH]1)C1CC(=O)N(c2ccc3c(c2)OCCO3)C1 (centres undefined) returned SF1 activator -6, RORA act -9, M1 antagonist 0.37 and M1 ag 0.48.
For COc1cccc(OC)c1OCCCCCc1c(C)n[nH]c1C the results were D1 mod -0.63, SF1 activator 12, RORA act 15, M1 antagonist -0.087, Htt clearance -7, M1 ag 3*, M1 agonist conf -17 and M4 ag counter -44.
For CCOC(=O)c1ccc(NC(=O)c2ccc(C)c(S(=O)(=O)N3CCOCC3)c2)cc1 the results were D1 mod -6.6*, M1 antagonist -3.1*, M1 ag 16*, M1 agonist conf 11 and M4 ag counter -27.
CCCCCCOC(=O)C(C#N)c1nc2ccccc2nc1N1CCN(CC)CC1 (centres undefined) was read as D1 mod -4.1*, SF1 activator 2, RORA act 18, M1 antagonist -1.1, Htt clearance -16, M1 ag 4.1*, M1 agonist conf -0.77 and M4 ag counter -7.2.
Screening N#Cc1cnc2sc3ccccc3n2c1=N returned D1 mod 1.2, M1 antagonist -0.1, M1 ag -2.4*, M1 agonist conf 36 and M4 ag counter -10.
For CCCCCn1c(CCCNC(=O)CC)nc2ccccc21 the results were D1 mod -0.44, SF1 activator 2, RORA act 24, M1 antagonist 1 and M1 ag -0.0079.
`CN(CC1CCCO1)S(=O)(=O)c1ccc(C(=O)Nc2nc(-c3ccccn3)cs2)cc1` (centres undefined) gave D1 mod -2, SF1 activator -70, RORA act -44, M1 antagonist 0.014, M1 ag 9.6*, M1 agonist conf -12 and M4 ag counter -32.
Screening CC(=O)Nc1cccc(NC(=O)C2CC(=O)N(c3ccc(C)cc3)C2)c1 (centres undefined) returned D1 mod -0.028, SF1 activator 12, RORA act -32, M1 antagonist 0.85, Htt clearance -69, M1 ag 3.1*, M1 agonist conf -19 and M4 ag counter -53.
`COc1cc2c(cc1OC)C(C(=O)N1CCN(c3ccccc3)CC1)C(c1cccs1)N(C)C2=O` (centres undefined) gave Htt clearance -42.
CCCC(=O)C1=C(c2ccccc2)C(C#N)(C#N)C(C#N)=C1N was read as D1 mod -0.83, SF1 activator -3, RORA act -1, M1 antagonist -0.16, Htt clearance 31 and M1 ag -1.
O=C(O)CCCc1nc2ccccc2s1 was read as D1 mod -1.1, SF1 activator -2, RORA act -9, M1 antagonist 0.18, Htt clearance 40 and M1 ag -0.88.
CCOC(=O)C1=C(C)N=c2s/c(=C\c3cccn3C)c(=O)n2C1c1cccc(OC)c1OC (centres undefined) was read as D1 mod 0.66, SF1 activator 0, RORA act 7, M1 antagonist -0.67, M1 ag 55*, M1 agonist conf 3.4 and M4 ag counter 76.
Screening Cc1nc(CCNC(=O)c2cccs2)cs1 returned D1 mod 0.37, SF1 activator 0, RORA act 12, M1 antagonist -0.16, Htt clearance 25 and M1 ag -0.65.
C=CCOc1c(Cl)cc(/C=N/O)cc1OC was read as D1 mod 2.1, SF1 activator -4, RORA act -18, M1 antagonist 0.14, Htt clearance -12 and M1 ag 0.6.
CC(C)c1ccccc1OCCNS(C)(=O)=O was read as D1 mod -0.33, SF1 activator -20, RORA act 0, M1 antagonist 0.66, Htt clearance 22 and M1 ag 0.55.
Cc1ccc(-c2nc3cc(N)ccc3o2)cc1 was read as D1 mod -3.7*, SF1 activator -19, RORA act -27, M1 antagonist 0.68, M1 ag 2.4*, M1 agonist conf -11 and M4 ag counter -14.
Cc1nnc(NC(=O)CCC(=O)NCc2ccco2)s1 was read as D1 mod 0.061, SF1 activator -3, RORA act -25, M1 antagonist 1.2 and M1 ag -0.29.
For Cc1nc(-c2coc3cc(OCC(=O)O)ccc3c2=O)cs1 the results were D1 mod -3.1, SF1 activator -17, RORA act -29, M1 antagonist -0.043, Htt clearance 17 and M1 ag -0.12.
CN1CC=C2C(C#N)=C(N)C(C#N)(C#N)C(Cc3ccccc3)C2C1 (centres undefined) was read as D1 mod -0.7, SF1 activator -4, RORA act -6, M1 antagonist -0.7, Htt clearance -129, M1 ag 30*, M1 agonist conf 98* and M4 ag counter 63.
`CCOC(=O)C1CCN(C(=O)Nc2ccccc2Cl)CC1` gave D1 mod 0.5, SF1 activator -26, RORA act -15, M1 antagonist -0.2 and M1 ag 0.2.
For COc1cc(OC)cc(-c2nnc(SCc3c(F)cccc3Cl)o2)c1 the results were D1 mod 0.7, SF1 activator 32, RORA act 9, M1 antagonist 0.34, M1 ag -2.8*, M1 agonist conf inconclusive and M4 ag counter -42.
For Cc1nc2[nH]c(=O)c3c(n2n1)NC1=C(C(=O)CC(C)(C)C1)C3c1ccc(F)cc1 (centres undefined) the results were D1 mod -0.097, SF1 activator 2, RORA act -4, M1 antagonist 0.0033, M1 ag 3.8*, M1 agonist conf 9.9 and M4 ag counter 4.3.
CC1CCCCN1C(=O)CSc1nnc(CSc2ncccn2)n1C (centres undefined) was read as Htt clearance 8.
`C=CCC(CC=C)(C(=O)O)c1ccccc1` gave D1 mod -0.078, SF1 activator -14, RORA act -7, M1 antagonist -0.83, Htt clearance -33 and M1 ag -0.069.
